# Mdm2 MdmX PPI: inhibitors of human Mdm2-MdmX association, primary screen, cell-based, luminescence, split luciferase, SaOS-2, uHTS; hit rate 3% among 330,000; SaOS-2 split-luciferase Mdm2/MdmX complementation; inhibition, % at 8 µM;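 active = inhibition of at least 50% at 8 µM in the primary screen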
# Target sequence (O15151 whole entry, looked up): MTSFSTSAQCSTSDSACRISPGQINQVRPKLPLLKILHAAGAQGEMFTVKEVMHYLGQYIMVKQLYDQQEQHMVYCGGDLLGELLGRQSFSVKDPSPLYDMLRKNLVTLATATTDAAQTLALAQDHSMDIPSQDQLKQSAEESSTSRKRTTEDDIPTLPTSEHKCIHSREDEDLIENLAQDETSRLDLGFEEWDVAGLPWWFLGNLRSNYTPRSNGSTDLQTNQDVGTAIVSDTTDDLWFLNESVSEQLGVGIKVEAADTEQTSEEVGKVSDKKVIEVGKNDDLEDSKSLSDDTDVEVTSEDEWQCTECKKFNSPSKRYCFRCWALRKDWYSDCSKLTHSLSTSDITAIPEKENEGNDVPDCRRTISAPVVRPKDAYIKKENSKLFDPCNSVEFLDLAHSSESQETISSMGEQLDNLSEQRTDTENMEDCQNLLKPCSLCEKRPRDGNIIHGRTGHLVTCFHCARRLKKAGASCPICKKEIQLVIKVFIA
# Target sequence (Q00987 whole entry, looked up): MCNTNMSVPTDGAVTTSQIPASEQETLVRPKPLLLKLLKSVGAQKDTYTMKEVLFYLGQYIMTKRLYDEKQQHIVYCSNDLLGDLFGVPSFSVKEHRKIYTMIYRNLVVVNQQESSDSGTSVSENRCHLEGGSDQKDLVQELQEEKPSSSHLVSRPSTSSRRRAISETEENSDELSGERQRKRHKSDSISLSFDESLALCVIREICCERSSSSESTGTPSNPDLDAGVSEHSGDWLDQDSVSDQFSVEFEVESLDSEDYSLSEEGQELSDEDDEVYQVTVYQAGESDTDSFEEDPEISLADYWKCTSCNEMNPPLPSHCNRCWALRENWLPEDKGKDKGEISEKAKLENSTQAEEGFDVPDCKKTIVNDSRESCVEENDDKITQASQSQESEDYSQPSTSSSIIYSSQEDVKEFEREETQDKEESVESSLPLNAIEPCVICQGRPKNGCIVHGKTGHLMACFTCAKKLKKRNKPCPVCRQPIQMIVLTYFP
# CSC inhib: cancer stem cell viability inhibitors, primary screen, luminescence; AID 2717, 2010; inhibition, % at 7.5 µM; cancer stem cell-like cells viability; hit rate 1.1% among 300,000; in the data active = inhibition above about 75%; inconclusive = no clear call, values can overlap the other calls; tested in HMLE shEcad cells
# Beta cell apopt: inhibitors of cytokine-induced beta cell apoptosis, primary screen, luminescence; hit rate 0.8% among 300,000; protection from apoptosis, % (test concentration not listed); INS-1E cytokine-induced death, ATP luminescence, 48 h; percent of positive-control rescue, neutral wells zero; AID 435005, 2010;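 active = Every replicate reaches about 75%, or at least half do and their mean reaches it too, limit read from the data; inconclusive = At least half of replicates reach the limit but their mean does not; inactive = Under half of replicates reach the limit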;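 also: 0% = cytokine-treated negative control wells and 100% = positive control rescue; higher means more ATP so stronger rescue from cytokine killing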
# CHOP UPR activ: activators of apoptotic CHOP UPR arm, primary screen, cell-based, CHO-CHOP luciferase reporter, luminescence, uHTS | hit rate 0.34% among 330,000 | UPR activation; percent of tunicamycin response over DMSO baseline | AID 449763, 2010 | activation, % at 10 µM;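 active = at 10 µM dose, activation of 40% or more, normalized to positive control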;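 also: 100% = tunicamycin at 10 µg/mL and 0% = DMSO alone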
#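 System: CHO-CHOP luciferase reporter cell line | Buffer or medium: F12 medium containing 10% fetal bovine serum | Doses: One dose, 10 µM in 0.5% DMSO | Times: 6 h compound exposure at 37 °C after overnight seeding | Signal: Luciferase luminescence | Read-out: % activation vs tunicamycin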
# XBP1 UPR activ: activators of adaptive XBP1 UPR arm, primary screen, cell-based, CHO-XBP1 luciferase reporter, luminescence, uHTS; IRE1-XBP1 UPR activation; percent of tunicamycin response, DMSO as zero; activation, % at 20 µM; hit rate 0.33% among 330,000; AID 463104, 2010;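 active = versus positive control, 20 µM dose yields 30% or more activation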;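 also: 100% = tunicamycin at 10 µg/mL and 0% = DMSO only wells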
#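 Material: CHO cell line with stable XBP1 luciferase reporter; buffer or medium: F12 medium containing 10% fetal bovine serum; compound: single point, 20 µM final compound, 1% DMSO; incubation: 6 h treatment, 37 °C; measured by: glow luminescence from Steady-Glo reagent; evaluation: activation, % of tunicamycin; control set: tunicamycin high, DMSO low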
# SKKanGAS inh: S. pyogenes SKKanGAS growth inhibitors in kanamycin, primary screen, streptokinase expression inhibitor project, SKKanGAS strain, BacTiter-Glo luminescence | hit rate 1.3% among 300,000 | 6 h | inhibition, % at 7.5 µM;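 active = mean replicate score, as percent of positive control median, at least 50; inconclusive = mean below 50 but one replicate at or above 50; inactive = mean and every replicate below 50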;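 also: strain carries kanamycin resistance gene driven by streptokinase promoter and grows in 40 µg/ml kanamycin; loss of luminescence reflects streptokinase promoter inhibition or plain growth inhibition; 0% = median of DMSO wells and 100% = positive control at its reference dose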
# Mdm2-MdmX conf: Mdm2-MdmX complex disruptors, retested hits, confirmation, luminescence, single concentration | shares compounds with Mdm2 MdmX PPI | Mdm2-MdmX binding, luminescent assay | inhibition, % at 8 µM | hit rate 55% among 10,000; in the data active = inhibition above about 40%
# FLuc counter: full-length luciferase signal inhibition, confirmation, counter-screen for Mdm2/MdmX interaction inhibitor project, cell-based, single concentration, SaOS-2 | AID 504607, 2011 | shares compounds with Mdm2 MdmX PPI | inhibition, % at 8 µM | hit rate 77% among 6,200 | SaOS-2 full-length luciferase counterscreen, luminescence;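 active = mean inhibition at 8 µM reaching about 37%, which flags the compound as non-specific, limit read from the data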;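 also: p53-null SaOS-2 cells with luciferase driven by a doxycycline-inducible promoter; compound on cells about two nights before reading with doxycycline added after day one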
# * = called active by the depositor; ? = inconclusive; nt = not tested or not shown. Sampled rows, rich in hits. Any-hit rate of the full collection: about 4.8%.
SMILES,Mdm2 MdmX PPI,CSC inhib,Beta cell apopt,CHOP UPR activ,XBP1 UPR activ,SKKanGAS inh,Mdm2-MdmX conf,FLuc counter
COc1cc2c3nnc(-c4ccc(F)cc4)c-3cn(Cc3ccc(C)cc3)c2cc1OC,78*,-1,8,35,25,2,72*,68*
Cc1ccc(-c2ccc(/C=C3\C(=O)ON=C3c3ccccc3)o2)c([N+](=O)[O-])c1,82*,5,92*,25,-3,5,1,nt
Cc1ccc(C(=O)Nc2sc(C)c(-c3ccccc3)c2C(N)=O)cc1[N+](=O)[O-],72*,-12,9,-3,-3,3,-3,nt
C[C@]12CCC(=O)C=C1CC[C@@H]1[C@@H]2CC[C@@]2(C)[C@H]1CC[C@@]21CCC(=O)O1,1,-1,2,0,2,1,nt,nt
CC(C)(C)c1cc(N2CCOCC2)n2ncc(-c3ccc(Cl)cc3)c2n1,28,13,2,3,-2,3,nt,nt
O=C(COC(=O)/C=C/c1cccc(Cl)c1)NC1CCCC1,-13,nt,5,0,1,nt,nt,nt
O=C(CSc1nc(-c2ccccc2)cs1)Nc1nccs1,59*,8,-3,0,1,-5,-7,nt
Cc1ccc(SC(CC(=O)c2ccc(F)cc2)C(=O)O)cc1 (stereo not drawn),-2,nt,nt,-1,-3,-4,nt,nt
CCCCOc1ccc(C(=O)NCC(=O)NCC(c2cccs2)N2CCOCC2)cc1 (stereo not drawn),-11,-12,5,0,-2,nt,nt,nt
CCN(CC)c1ccc(CNc2nc3ccccc3n2CCN2CCCCC2)cc1,89*,78*,88*,1,4,-7,48*,77*
COc1ccc(-c2oc3ccccc3c(=O)c2OCC(=O)O)cc1,-13,nt,2,1,-2,-9,nt,nt
Cc1ccccc1NC(=S)NNc1ncc(C(F)(F)F)cc1Cl,-13,nt,8,-3,-3,4,nt,nt
O=C1N/C(=N/N=C/c2ccccc2O)SC1Cc1ccc(F)cc1 (stereo not drawn),71*,49,87*,0,0,?,53*,10
O=C(N/N=C/c1sc(N2CCOCC2)nc1-c1ccccc1)c1cccc(S(=O)(=O)N2CCCC2)c1,79*,26,107*,0,-3,9,72*,41*
O=C(CC(c1ccccc1)c1cc(Cl)ccc1O)NCCCN1CCOCC1 (stereo not drawn),14,nt,nt,0,-5,0,nt,nt
CC(=O)/C=C(\C)Nc1ccccc1O,21,15,-11,2,-3,1,nt,nt
CCc1ccc(C(=O)CN2C(=O)NC3(CCc4ccccc43)C2=O)cc1 (stereo not drawn),-22,nt,-9,1,2,nt,nt,nt
CN1CCN(CCNC(=O)c2ccc3nc(-c4ccc(F)cc4)c(-c4ccc(F)cc4)nc3c2)CC1,54*,-1,2,0,3,10,29,nt
Cc1ccccc1CS(=O)(=O)c1ccc(C(=O)N2CCOCC2)cc1[N+](=O)[O-],38,-8,-35,-1,-6,-3,nt,nt
CCn1c(SCC(=O)Nc2cc(C)on2)nc2c([nH]c3ccccc32)c1=O,65*,-8,26,0,5,0,26,nt
Cc1ccc(NCc2ccc(O)c3ncccc23)cc1,76*,18,2,2,8,12,71*,66*
Cc1cccc(NC(=O)c2nc[nH]c2C(=O)NCCCCNC(=O)c2[nH]cnc2C(=O)Nc2cccc(C)c2)c1,75*,40,15,9,21,nt,4,nt
COC(=O)C1=C(C(=O)OC)[C@@H]2N(Cc3ccccc3)c3ccccc3[C@@]23C[C@@H](C(=O)OC)N(C(=O)c2cccs2)C3=N1,60*,33,-5,17,7,3,21,nt
CC[N+]1=C(C)C(C)(C)c2cc(C)ccc21,81*,?,101*,0,2,-2,62*,28
Cc1ccc(S(=O)(=O)CC(=O)Nc2nc(-c3ccccc3)cs2)cc1,3,8,-4,1,-5,2,nt,nt
SMILES,Mdm2 MdmX PPI,CSC inhib,Beta cell apopt,CHOP UPR activ,XBP1 UPR activ,SKKanGAS inh,Mdm2-MdmX conf,FLuc counter
O=C(NN=C1CCCCC1)c1ccccc1-n1cccc1,21,2,-6,2,-5,0,nt,nt
O=C(O)CCC(=O)Nc1ccc(N=Nc2ccccc2)cc1,nt,nt,nt,nt,nt,-2,nt,nt
CCC1C(=O)N=C(SCC(=O)Nc2cccc3ccccc23)NC1=O (stereo not drawn),-7,-17,nt,-1,0,5,nt,nt
CN(C)CCCNc1nc2sc3c(c2c(=O)n1CCc1ccccc1)CCCCC3,70*,10,-24,5,14,3,29,nt
COc1ccc(-c2ccc3oc(-c4ccc(OC)cc4)c(C#CCO)c3c2)cc1,88*,10,26,1,2,?,73*,21
COc1cc(C(=O)NC(=S)Nc2ccc(NC(=O)c3ccco3)cc2)cc(OC)c1OC,54*,1,15,-1,-3,66*,23,nt
COCCNC(=O)c1cc(-c2ccccc2C)nn1CC1CC(c2cccnc2)=NO1 (stereo not drawn),-6,nt,1,-3,-1,nt,nt,nt
CCOc1cc(CNCCO)cc(Br)c1OCc1ccc(Cl)cc1Cl,100*,148*,31,7,20,14,50*,26
COc1cccc(/C(O)=C/c2nc3ccc(C(=O)NCCc4ccc(Cl)cc4)cc3[nH]c2=O)c1,nt,nt,nt,nt,nt,37,nt,nt
COc1ccc(C(CCN2CCCC(C)C2)c2c(OC)cc(OC)c3c(-c4ccccc4)cc(=O)oc23)cc1 (stereo not drawn),100*,27,51,23,12,10,17,nt
CC1(c2ccccc2)NC(=O)N(CC(=O)N2CCN(S(=O)(=O)c3ccccc3[N+](=O)[O-])CC2)C1=O (stereo not drawn),7,-3,1,-2,-4,-1,nt,nt
CCOc1ccc(CNC(=O)Cn2c(=O)c3cccn3c3ccccc32)cc1,55*,0,3,1,2,2,2,nt
O=C(Nc1cc(Cl)ccc1-n1cncn1)C1CC1,17,-3,-6,2,-2,2,nt,nt
COC(=O)c1ccc(-n2c(C)cc(C(=O)CSc3cccc[n+]3[O-])c2C)cc1,35,8,-1,2,-1,12,nt,nt
